From ChEMBL document CHEMBL1134521, “Characterization of melanocortin NDP-MSH agonist peptide fragments at the mouse central and peripheral melanocortin receptors” (J Med Chem, 2001)
Where a SMILES comes first, the peptide text is derived from it. [ ]: non-standard residue; d: D form.

Assays:
Melanocortin receptor 5 [1] = molecular target: T1, Melanocortin receptor 5 (Mus musculus, UniProt P41149); test: Functional activity at the mouse melanocortin 5 receptor
How it was run: (§1)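 HEK-293 cells stably expressing the mouse receptor (calcium phosphate transfection, G418 1 mg/mL), transfected with CRE/β-galactosidase reporter. Lysates read at OD405 with ONPG at 37 °C, normalized to protein and forskolin (10^-4 M) response. EC50 from curve fit, at least three independent experiments.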

Melanocortin receptor 4 = Melanocortin receptor 4 (Mus musculus, UniProt P56450); test: Functional activity at the mouse melanocortin 4 receptor; how it was run: as §1
Melanocortin receptor 4, sequence (P56450 whole entry): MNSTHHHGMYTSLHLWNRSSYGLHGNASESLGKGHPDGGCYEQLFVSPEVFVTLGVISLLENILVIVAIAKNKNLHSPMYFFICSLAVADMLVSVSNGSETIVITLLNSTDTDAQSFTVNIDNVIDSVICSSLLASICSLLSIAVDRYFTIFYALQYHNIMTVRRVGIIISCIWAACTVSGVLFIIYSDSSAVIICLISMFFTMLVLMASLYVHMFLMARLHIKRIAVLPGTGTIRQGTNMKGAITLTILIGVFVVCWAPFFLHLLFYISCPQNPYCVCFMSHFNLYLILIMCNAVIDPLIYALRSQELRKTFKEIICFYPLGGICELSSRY

Melanocortin receptor 3 [2] = molecular target: T2, Melanocortin receptor 3 (Mus musculus, UniProt P33033); test: Functional activity at the mouse melanocortin 3 receptor; how it was run: as §1
T2 sequence (P33033 whole entry): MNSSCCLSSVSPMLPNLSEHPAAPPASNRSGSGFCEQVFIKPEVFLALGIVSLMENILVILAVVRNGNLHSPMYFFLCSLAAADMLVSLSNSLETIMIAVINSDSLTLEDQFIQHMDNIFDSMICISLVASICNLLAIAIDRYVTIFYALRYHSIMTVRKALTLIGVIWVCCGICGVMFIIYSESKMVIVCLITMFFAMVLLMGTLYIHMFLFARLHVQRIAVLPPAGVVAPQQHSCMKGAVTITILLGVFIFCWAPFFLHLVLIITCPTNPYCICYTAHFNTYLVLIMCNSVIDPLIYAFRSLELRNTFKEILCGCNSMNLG

[3] = molecular target: T3, Melanocyte-stimulating hormone receptor (Mus musculus, UniProt Q01727); test: Functional activity at the mouse melanocortin 1 receptor; how it was run: as §1
T3 sequence (Q01727 whole entry): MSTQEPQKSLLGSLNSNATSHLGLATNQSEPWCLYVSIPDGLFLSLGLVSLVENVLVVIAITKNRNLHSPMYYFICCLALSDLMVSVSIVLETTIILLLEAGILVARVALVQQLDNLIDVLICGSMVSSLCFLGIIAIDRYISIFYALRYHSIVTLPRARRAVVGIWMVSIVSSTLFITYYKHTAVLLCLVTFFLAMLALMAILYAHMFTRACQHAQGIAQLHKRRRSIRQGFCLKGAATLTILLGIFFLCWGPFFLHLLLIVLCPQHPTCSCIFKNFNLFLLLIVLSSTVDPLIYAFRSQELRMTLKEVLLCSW

[4] = molecular target: T3, Melanocyte-stimulating hormone receptor; test: Functional activity at the mouse melanocortin 1 receptor at 100 uM; Slight agonist
Melanocortin receptor 5 [5] = molecular target: T1, Melanocortin receptor 5; test: Functional activity at the mouse melanocortin 5 receptor at 100 uM; Slight agonist
Melanocortin receptor 3 [6] = molecular target: T2, Melanocortin receptor 3; test: Functional activity at the mouse melanocortin 3 receptor at 100 uM; Slight agonist

T1 sequence (P41149 whole entry): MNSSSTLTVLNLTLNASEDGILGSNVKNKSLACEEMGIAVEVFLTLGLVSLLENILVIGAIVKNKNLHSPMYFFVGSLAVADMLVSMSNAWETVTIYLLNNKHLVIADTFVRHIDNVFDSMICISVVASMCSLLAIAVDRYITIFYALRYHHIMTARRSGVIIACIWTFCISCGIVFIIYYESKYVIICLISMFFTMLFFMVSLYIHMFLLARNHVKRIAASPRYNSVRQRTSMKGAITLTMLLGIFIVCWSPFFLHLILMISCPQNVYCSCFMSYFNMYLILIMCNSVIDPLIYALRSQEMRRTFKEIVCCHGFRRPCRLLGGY

| SMILES | EC50 (Melanocortin receptor 5 [1]) [nM] | EC50 (Melanocortin receptor 4) [nM] | EC50 (Melanocortin receptor 3 [2]) [nM] | EC50 [3] [nM] | EC50 [4] | EC50 (Melanocortin receptor 5 [5]) | EC50 (Melanocortin receptor 3 [6]) |
| --- | --- | --- | --- | --- | --- | --- | --- |
| CC(=O)N[C@@H](Cc1cnc[nH]1)C(=O)N[C@H](Cc1ccccc1)C(=O)N[C@@H](CCCN=C(N)N)C(=O)N[C@@H](Cc1c[nH]c2ccccc12)C(N)=O | 3.46 | 10.2 | – | – | – | – | – |
| CCCC[C@H](NC(C)=O)C(=O)N[C@@H](CCC(=O)O)C(=O)N[C@@H](Cc1c[nH]cn1)C(=O)N[C@H](Cc1ccccc1)C(=O)N[C@@H](CCCN=C(N)N)C(=O)N[C@@H](Cc1c[nH]c2ccccc12)C(=O)NCC(N)=O | 0.59 | 0.94 | 0.39 | 0.045 | – | – | – |
| CCCC[C@H](NC(C)=O)C(=O)N[C@@H](CCC(=O)O)C(=O)N[C@@H](Cc1c[nH]cn1)C(=O)N[C@H](Cc1ccccc1)C(=O)N[C@@H](CCCN=C(N)N)C(=O)N[C@@H](Cc1c[nH]c2ccccc12)C(N)=O | 0.39 | 0.45 | 0.26 | 0.034 | – | – | – |
| CC(=O)N[C@@H](Cc1c[nH]cn1)C(=O)N[C@@H](Cc1ccccc1)C(=O)N[C@@H](CCCN=C(N)N)C(=O)N[C@H](Cc1c[nH]c2ccccc12)C(N)=O | 317 | 6620 | – | – | – | – | – |
| CC(=O)N[C@@H](CCC(=O)O)C(=O)N[C@@H](Cc1c[nH]cn1)C(=O)N[C@H](Cc1ccccc1)C(=O)N[C@@H](CCCN=C(N)N)C(=O)N[C@@H](Cc1c[nH]c2ccccc12)C(N)=O | 0.42 | 4.31 | 15.2 | 8.94 | – | – | – |
| CCCC[C@H](NC(=O)[C@H](CO)NC(=O)[C@H](Cc1ccc(O)cc1)NC(=O)[C@H](CO)NC(C)=O)C(=O)N[C@@H](CCC(=O)O)C(=O)N[C@@H](Cc1c[nH]cn1)C(=O)N[C@H](Cc1ccccc1)C(=O)N[C@@H](CCCN=C(N)N)C(=O)N[C@@H](Cc1c[nH]c2ccccc12)C(=O)NCC(=O)N[C@@H](CCCCN)C(N)=O | 0.46 | 0.44 | 0.16 | 0.018 | – | – | – |
| CC(=O)N[C@@H](Cc1c[nH]cn1)C(=O)N[C@H](Cc1ccccc1)C(=O)N[C@@H](CCCN=C(N)N)C(=O)N[C@@H](Cc1c[nH]c2ccccc12)C(=O)NCC(=O)N[C@@H](CCCCN)C(=O)N1CCC[C@H]1C(=O)N[C@H](C(N)=O)C(C)C | 0.17 | 0.45 | 6.82 | 0.49 | – | – | – |
| CCCC[C@H](NC(=O)[C@H](CO)NC(=O)[C@H](Cc1ccc(O)cc1)NC(=O)[C@H](CO)NC(C)=O)C(=O)N[C@@H](CCC(=O)O)C(=O)N[C@@H](Cc1cnc[nH]1)C(=O)N[C@H](Cc1ccccc1)C(=O)N[C@@H](CCCNC(=N)N)C(=O)N[C@@H](Cc1c[nH]c2ccccc12)C(N)=O | 0.53 | 0.78 | 0.29 | 0.036 | – | – | – |
| CCCC[C@H](NC(C)=O)C(=O)N[C@@H](CCC(=O)O)C(=O)N[C@@H](Cc1cnc[nH]1)C(=O)N[C@H](Cc1ccccc1)C(=O)N[C@@H](CCCNC(=N)N)C(=O)N[C@@H](Cc1c[nH]c2ccccc12)C(=O)NCC(=O)N[C@@H](CCCCN)C(=O)N1CCC[C@H]1C(=O)N[C@H](C(N)=O)C(C)C | 0.46 | 0.32 | 0.11 | 0.021 | – | – | – |
| CC(=O)N[C@@H](Cc1cnc[nH]1)C(=O)N[C@H](Cc1ccccc1)C(=O)N[C@@H](CCCNC(=N)N)C(=O)N[C@H](Cc1c[nH]c2ccccc12)C(N)=O | 61.3 | 154 | – | – | – | – | – |
| CC(=O)N[C@@H](Cc1c[nH]cn1)C(=O)N[C@@H](Cc1ccccc1)C(=O)N[C@@H](CCCN=C(N)N)C(=O)N[C@@H](Cc1c[nH]c2ccccc12)C(N)=O | 103 | 2110 | – | – | – | – | – |
| CC(=O)N[C@H](Cc1ccccc1)C(=O)N[C@@H](CCCN=C(N)N)C(=O)N[C@H](Cc1c[nH]c2ccccc12)C(N)=O | 6880 | 11200 | > 100000 | – | Partial agonist | – | – |
| CC(=O)N[C@@H](Cc1ccccc1)C(=O)N[C@@H](CCCN=C(N)N)C(=O)N[C@@H](Cc1c[nH]c2ccccc12)C(N)=O (Ac-Phe-Arg-Trp-NH2) | – | – | – | – | – | Partial agonist | – |
| CC(=O)N[C@@H](Cc1ccccc1)C(=O)N[C@@H](CCCNC(=N)N)C(=O)N[C@@H](Cc1c[nH]c2ccccc12)C(N)=O (Ac-Phe-Arg-Trp-NH2) | – | > 100000 | > 100000 | 5870 | – | – | – |
| CC(=O)N[C@H](Cc1ccccc1)C(=O)N[C@@H](CCCN=C(N)N)C(=O)N[C@@H](Cc1c[nH]c2ccccc12)C(N)=O (Ac-[dF]-Arg-Trp-NH2) | 1660 | 2320 | – | 4540 | – | – | Partial agonist |
